pIC50: −log10 of the molar value.
What was measured:
Assay type in all cases: functional, cell-based
A549 = experiment: Antiproliferative activity against human A549 cells after 48 hrs by sulforhodamine B assay; conditions: A549, 48 h
Procedure, shortened: (§1)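 Cells grown in DMEM with 10% FBS at 37 °C under 5% CO2. Plated cells were allowed 24 h before drug, then exposed continuously for 48 h at 0.01, 0.1, 1, 10 and 100 μM. Monolayers were fixed with cold 10% TCA for 1 h at 4 °C and stained with 0.057% SRB in 1% acetic acid for 30 min. Bound dye was read at 510 nm. IC50 is the 50% growth-inhibitory concentration, using time-zero and control readings.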

HeLa = experiment: Antiproliferative activity against human HeLa cells after 48 hrs by sulforhodamine B assay; procedure, shortened: as §1
MDA-MB-231 = experiment: Antiproliferative activity against human MDA-MB-231 cells after 48 hrs by sulforhodamine B assay; conditions: MDA-MB-231, 48 h; procedure, shortened: as §1
MIA PaCa-2 = experiment: Antiproliferative activity against human MIAPaCa2 cells after 48 hrs by sulforhodamine B assay; conditions: MIA PaCa-2, 48 h; procedure, shortened: as §1

| SMILES | pIC50 (A549) | pIC50 (HeLa) | pIC50 (MDA-MB-231) | pIC50 (MIA PaCa-2) |
| --- | --- | --- | --- | --- |
| COc1cc(OC)c2sc(-c3ccc(N/C=C\C(=O)c4ccc(OC)c([N+](=O)[O-])c4)cc3)nc2c1 | 5.24 | 4.89 | 4.89 | 5.54 |
| COc1ccc(C(=O)/C=C\Nc2ccc(-c3nc4cc(OC)c(OC)c(OC)c4s3)cc2)cc1F | 4.81 | 5.14 | 4.78 | 4.71 |
| COc1ccc2nc(-c3ccc(N/C=C\C(=O)c4cc(OC)c(OC)c(OC)c4Br)cc3)sc2c1 | 5.22 | 5.10 | 4.96 | 4.83 |
| COc1cc(OC)c2sc(-c3ccc(N/C=C\C(=O)c4ccc(OC)c(F)c4)c(C)c3)nc2c1 | 4.82 | 4.83 | 4.88 | 4.79 |
| COc1ccc2nc(-c3ccc(N/C=C\C(=O)c4ccc(OC)c([N+](=O)[O-])c4)cc3)sc2c1 | 4.87 | 4.75 | 4.75 | 4.63 |
| COc1ccc2nc(-c3ccc(N/C=C\C(=O)c4cc(OC)c(OC)c([N+](=O)[O-])c4)cc3)sc2c1 | 4.67 | 4.79 | 5.12 | 4.59 |
| COc1cc(OC)c2sc(-c3ccc(N/C=C\C(=O)c4cc(OC)c(OC)c(OC)c4Br)c(C)c3)nc2c1 | 4.85 | 4.83 | 4.76 | 4.80 |
| COc1cc(OC)c2sc(-c3ccc(N/C=C\C(=O)c4ccc(OC)c([N+](=O)[O-])c4)c(C)c3)nc2c1 | 4.92 | 5.03 | 4.97 | 4.86 |
| COc1cc(OC)c2sc(-c3ccc(N/C=C\C(=O)c4ccc(OC)c(O)c4)c(C)c3)nc2c1 | 4.84 | 4.79 | 5.51 | 4.66 |
| COc1ccc2nc(-c3ccc(N/C=C\C(=O)c4cc(OC)c(OC)c(OC)c4)c(C)c3)sc2c1 | 4.96 | 4.79 | 4.77 | 5.00 |
| COc1ccc2nc(-c3ccc(N/C=C\C(=O)c4cc(OC)c(OC)c(OC)c4Br)c(C)c3)sc2c1 | 5.19 | 4.87 | 5.03 | 4.63 |
| COc1cc(C(=O)/C=C\Nc2ccc(-c3nc4cc(OC)c(OC)c(OC)c4s3)cc2)c(Br)c(OC)c1OC | 4.87 | 5.18 | 4.81 | 4.63 |
| COc1ccc2nc(-c3ccc(N/C=C\C(=O)c4cc(OC)c(OC)c([N+](=O)[O-])c4)c(C)c3)sc2c1 | 4.66 | 4.92 | 5.30 | 4.92 |
| COc1cc(OC)c2sc(-c3ccc(N/C=C\C(=O)c4cc(OC)c(OC)c(OC)c4Br)cc3)nc2c1 | 4.92 | 4.99 | 4.79 | 4.72 |
| COc1cc(C(=O)/C=C\Nc2ccc(-c3nc4cc(OC)c(OC)c(OC)c4s3)cc2C)c(Br)c(OC)c1OC | 4.99 | 4.84 | 5.14 | 4.61 |
| COc1ccc(C(=O)/C=C\Nc2ccc(-c3nc4cc(OC)c(OC)c(OC)c4s3)cc2C)cc1O | 4.81 | 4.94 | 4.91 | 4.81 |
| COc1ccc(C(=O)/C=C\Nc2ccc(-c3nc4cc(OC)c(OC)c(OC)c4s3)cc2)cc1O | 4.64 | 4.85 | 4.74 | 4.48 |

| SMILES | pIC50 (A549) | pIC50 (HeLa) | pIC50 (MDA-MB-231) | pIC50 (MIA PaCa-2) |
| --- | --- | --- | --- | --- |
| COc1cc(C(=O)/C=C\Nc2ccc(-c3nc4cc(OC)c(OC)c(OC)c4s3)cc2C)cc(OC)c1OC | 4.63 | 4.96 | 4.89 | 4.64 |
| COc1ccc(C(=O)/C=C\Nc2ccc(-c3nc4cc(OC)c(OC)c(OC)c4s3)cc2C)cc1[N+](=O)[O-] | 5.04 | 4.87 | 4.91 | 4.63 |
| COc1cc(OC)c2sc(-c3ccc(N/C=C\C(=O)c4cc(OC)c(OC)c([N+](=O)[O-])c4)cc3)nc2c1 | 4.89 | 4.72 | 5.51 | 4.90 |
| COc1cc(OC)c2sc(-c3ccc(N/C=C\C(=O)c4ccc(OC)c(F)c4)cc3)nc2c1 | 5.28 | 5.14 | 5.17 | 5.37 |
| COc1cc(OC)c2sc(-c3ccc(N/C=C\C(=O)c4ccc(OC)c(O)c4)cc3)nc2c1 | 4.97 | 4.92 | 5.12 | 4.94 |
| COc1ccc2nc(-c3ccc(N/C=C\C(=O)c4cc(OC)c(OC)c(OC)c4)cc3)sc2c1 | 4.92 | 4.85 | 4.71 | 4.51 |
| COc1ccc2nc(-c3ccc(N/C=C\C(=O)c4ccc(OC)c(O)c4)c(C)c3)sc2c1 | 4.74 | 4.92 | 4.85 | 4.77 |
| COc1cc(OC)c2sc(-c3ccc(N/C=C\C(=O)c4cc(OC)c(OC)c(OC)c4)cc3)nc2c1 | 4.66 | 4.75 | 4.80 | 4.57 |
| COc1cc(C(=O)/C=C\Nc2ccc(-c3nc4cc(OC)c(OC)c(OC)c4s3)cc2)cc([N+](=O)[O-])c1OC | 4.93 | 5.11 | 5.01 | 4.80 |
| COc1cc(OC)c2sc(-c3ccc(N/C=C\C(=O)c4cc(OC)c(OC)c(OC)c4)c(C)c3)nc2c1 | 4.84 | 4.79 | 4.86 | 4.77 |
| COc1ccc(C(=O)/C=C\Nc2ccc(-c3nc4cc(OC)c(OC)c(OC)c4s3)cc2C)cc1F | 5.77 | 5.92 | 5.54 | 5.74 |
| COc1ccc(C(=O)/C=C\Nc2ccc(-c3nc4cc(OC)c(OC)c(OC)c4s3)cc2)cc1[N+](=O)[O-] | 4.67 | 4.94 | 4.77 | 4.80 |
| COc1cc(C(=O)/C=C\Nc2ccc(-c3nc4cc(OC)c(OC)c(OC)c4s3)cc2)cc(OC)c1OC | 4.81 | 5.28 | 4.78 | 4.54 |
| COc1cc(C(=O)/C=C\Nc2ccc(-c3nc4cc(OC)c(OC)c(OC)c4s3)cc2C)cc([N+](=O)[O-])c1OC | 4.76 | 4.88 | 4.89 | 4.66 |
| COc1cc(OC)c2sc(-c3ccc(N/C=C\C(=O)c4cc(OC)c(OC)c([N+](=O)[O-])c4)c(C)c3)nc2c1 | 4.81 | 4.94 | 5.13 | 4.98 |
| COc1ccc2nc(-c3ccc(N/C=C\C(=O)c4ccc(OC)c([N+](=O)[O-])c4)c(C)c3)sc2c1 | 4.87 | 4.75 | 4.75 | 4.63 |
| COc1ccc2nc(-c3ccc(N/C=C\C(=O)c4ccc(OC)c(O)c4)cc3)sc2c1 | 4.89 | 5.16 | 4.72 | 4.66 |

From ChEMBL document CHEMBL4261486, “2-Arylaminobenzothiazole-arylpropenone conjugates as tubulin polymerization inhibitors” (Medchemcomm, 2017)
